In the library only some 4.1% were active in any assay of this set; here they are far more common.
KCNK3 inh – human KCNK3 channel inhibition, primary screen; AID 602410; B-score at 10 µM; 340,000 tested, 0.84% active; CHO-KCNK3 thallium flux, FluxOR fluorescence; stronger effect = lower value; O14649;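 active = B-score under library mean minus 4 SD, starting fluorescence ratio at most library mean plus 5 SD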;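 note: more negative B-score means stronger inhibition of thallium flux through KCNK3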
Cl transport mod – KCC2 (human) Cl- transport modulation. Q9H2X9. KCC2 cells, thallium flux FluoZin-2 fluorescence. B-score of Tl+ flux slope (higher = more flux/activation; lower = inhibition) at 10 µM. 190,000 tested, 2.2% active. AID 1456;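 active = thallium flux slope and its plate-corrected score both differing from the plate sample mean at a set confidence after two filtering rounds, in either direction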;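 note: slope of fluorescence scaled to starting intensity during 10 to 20 s after thallium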
KCNK9 block – inhibitors of human KCNK9 two-pore domain potassium channel; HEK293 KCNK9, FluxOR thallium flux fluorescence; stronger effect = lower value; B-score at 10 µM; 310,000 tested, 1.2% active;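 active = ratio B-score over 3 SD below the library mean, with starting fluorescence within 5 SD of its mean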;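 note: negative B-score means less thallium flux so channel inhibition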
KCNQ1 act – potentiators or activators of human KCNQ1 potassium channel | CHO-K1 KCNQ1, thallium flux FluxOR fluorescence; stronger effect = higher value | B-score at 10 µM | 310,000 tested, 0.35% active;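 active = fluorescence ratio B-score, a plate-corrected score, at least three library SD, with initial intensity B-score within 5 SD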
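Material: CHO-K1 cells stably expressing KCNQ1. Medium: assay buffer for compound exposure, DMSO matched across wells. Reagent: K+/Tl+ depolarizing stimulus. Compound dosing: single-concentration screen. Times: 37 °C overnight plating, 90-min dark dye load, 20-min compound pretreatment. Technique: FluxOR Tl+ flux fluorescence.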
KCNQ1 inh – inhibitors of human KCNQ1 potassium channel; 310,000 tested, 1.3% active; B-score at 10 µM; CHO-K1 KCNQ1, FluxOR thallium flux fluorescence; stronger effect = higher value;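 active = compounds whose thallium flux B-score, printed positive for inhibition, exceeds three library SD while starting fluorescence stays within three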;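 note: channel opened by potassium depolarization with thallium stimulus after 20 min compound exposure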
hERG protect – shields human hERG channel from block by proarrhythmic agents | AID 1511 | CHO-hERG, FluxOR thallium flux, dofetilide IC70 present | 310,000 tested, 0.51% active | activation (rescue from dofetilide block), less the hit threshold, % at 10 µM;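 active = activation above the mean of controls blocked by dofetilide plus 5 SD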;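 note: thallium influx through hERG after potassium depolarization seen as dye fluorescence rise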
KCNQ1 inh valid – reconfirmed blocker of the human KCNQ1 potassium channel | shares compounds with KCNQ1 inh | KCNQ1 cell line, FluxOR thallium flux fluorescence | inhibition, % at 10 µM | 1,600 tested, 93% active | AID 588353;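 active = primary screen active, with duplicate mean exceeding buffer control mean plus 3 SD of buffer wells, cut at about 28% in these data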
CHO Tl flux – activity in parental CHO cells lacking KCNQ1; shares compounds with KCNQ1 inh; AID 588366; parental CHO-K1, FluxOR thallium flux fluorescence ratio; stronger effect = lower value; zero means no signal rise above baseline; 1,600 tested, 21% active; fluorescence ratio (Tl flux) at 10 µM;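 active = mean of duplicate thallium-flux fluorescence ratios in parental host cells more than 5 SD below the buffer control mean, cut at about 0.38 in these data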;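 note: ratio is peak minus minimum fluorescence divided by baseline fluorescence; actives read low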
KCNQ1 ephys val – confirmation of human KCNQ1 potassium channel inhibitors by electrophysiology | shares compounds with KCNQ1 inh | KCNQ1-CHO cells, automated patch clamp current | calls only at 10 µM | 490 tested, 20% active;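 active = KCNQ1 current drop exceeding 3 SD of negative control wells, seen in both duplicate runs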;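 note: steady state current during a 2 s step from -80 to +40 mV; negative values mean current inhibition and positive values mean potentiation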
KCNQ2 inh – KCNQ1 inhibitor that also blocks rat KCNQ2 channel. shares compounds with KCNQ1 inh. KCNQ2 cells, FluxOR thallium flux fluorescence. inhibition, % at 10 µM. 1,600 tested, 71% active;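 active = mean percent inhibition of the KCNQ2 thallium signal more than 5 SD above the buffer-only control wells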;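 note: KCNQ2 expressed in CHO cells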
KCNQ1-KCNE1 inh – human KCNQ1/KCNE1 inhibition in KCNQ1 specificity screen; shares compounds with KCNQ1 inh; KCNQ1/KCNE1 cells, FluxOR thallium flux fluorescence; inhibition, % at 10 µM; 1,600 tested, 77% active;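 active = mean percent inhibition of duplicate wells above the buffer-only control mean plus 3 SD of those controls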
KCNK9 block conf – confirmation of human KCNK9 potassium channel inhibitors. 4,900 tested, 43% active. HEK293 KCNK9 cells, FluxOR thallium flux fluorescence. inhibition, % at 10 µM. AID 492992. shares compounds with KCNK9 block;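 active = thallium signal inhibited by more than 5 SD of the compound-free buffer control wells, on both duplicate plates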
Kir2-1 spec – tests whether KCNK9 modulators also affect mouse Kir2.1; Kir2.1 cells, FluxOR thallium flux fluorescence; AID 492993; 4,900 tested, 4% active; shares compounds with KCNK9 block; inhibition, % at 10 µM;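 active = thallium signal drop more than 5 SD beyond the mean of the no-compound control wells, seen in both duplicate plates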;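 note: signal is fluorescence rise after thallium addition divided by baseline fluorescence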
HEK293 Tl ctr – second counter-screen for KCNK9 modulators: effect in non-induced cells | inhibition, % at 10 µM | AID 492997 | non-induced KCNK9-HEK293, FluxOR thallium flux | shares compounds with KCNK9 block | 4,900 tested, 40% active;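 active = thallium signal drop beyond 5 SD of the untreated control mean, on both duplicate plates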
Hits are given with their value; . = inactive; / = not tested or not shown; + = active, no number.

SMILES	KCNK3 inh	Cl transport mod	KCNK9 block	KCNQ1 act	KCNQ1 inh	hERG protect	KCNQ1 inh valid	CHO Tl flux	KCNQ1 ephys val	KCNQ2 inh	KCNQ1-KCNE1 inh	KCNK9 block conf	Kir2-1 spec	HEK293 Tl ctr
CC1(C)Cc2ccccc2-c2nc(NN)[nH]c(=O)c21	.	/	.	.	.	.	/	/	/	/	/	/	/	/
O=C(NNS(=O)(=O)c1ccc([N+](=O)[O-])cc1)c1ccccc1	.	/	/	/	/	/	/	/	/	/	/	/	/	/
CCOC(=O)N1CCN(C(=O)CSc2ccc(-c3ccncc3)nn2)CC1	.	.	.	.	.	.	/	/	/	/	/	/	/	/
COc1cccc(COc2ccc3ccc(=O)oc3c2)c1	.	/	.	.	.	.	/	/	/	/	/	/	/	/
CC(=O)n1c2c(c3ccccc31)OC(N)=C(C#N)C2c1ccc(C(C)C)cc1 (stereo not drawn)	.	.	-9.22	.	8	.	114.5	.	.	101.3%	154.5%	33.0%	.	37.5%
Cn1cc(CN2CCN(c3ccccc3)CC2)c2ccccc21	.	.	.	.	.	.	/	/	/	/	/	.	.	.
CN(C)c1ccc(C(C(=O)NCc2ccccc2)N(Cc2ccco2)C(=O)c2snc(C(N)=O)c2N)cc1 (stereo not drawn)	.	/	.	.	.	.	/	/	/	/	/	/	/	/
O=C1c2ccccc2OC2(C=Cc3ccccc3O2)N1Cc1ccccc1 (stereo not drawn)	.	.	-13.7	.	7	.	116.0	0.376	/	109.0%	157.5%	46.5%	.	34.0%
CN1CCN(C(=O)CCCN2C(=O)/C(=C/c3cccc(Br)c3)SC2=S)CC1	.	/	.	.	.	.	/	/	/	/	/	.	.	.
CCc1c(C#N)c(SCCC(=O)Nc2ccc(C)cc2)nc2c1C(=O)CC(C)(C)C2	.	.	.	.	7	.	93.0	.	.	83.0%	56.5%	.	.	.
CC(C)C[C@H](NC(=O)c1nc[nH]c1C(=O)NCCCCCNC(=O)OC(C)(C)C)C(=O)OCc1ccccc1	.	.	.	.	.	.	/	/	/	/	/	/	/	/
N#CCC(=O)Nc1ccc(C(=O)OCC(=O)Nc2ccccc2Sc2ccccc2)cc1	.	.	-9.05	.	6	.	99.0	.	+	90.7%	153.0%	50.5%	.	33.5%
CCOc1ccccc1C(=O)OCC(=O)Nc1cc(Cl)ccc1Oc1ccccc1	.	.	-8.12	.	8	.	87.0	.	/	76.3%	106.5%	32.0%	.	39.5%
O=C1c2cccc(OCc3ccc(F)cc3)c2CCN1Cc1ccc(F)cc1	.	.	-15.1	.	6	.	126.0	.	.	115.0%	148.5%	66.0%	.	.
O=C(CSc1nc(-c2ccc(Cl)cc2)[nH]c(=O)n1)Nc1cccc(Cl)c1	.	.	.	.	7	.	115.5	.	.	.	.	.	.	.
Clc1ccc(Oc2nc(N3CCOCC3)nc(N3CCOCC3)n2)c(C2CCCCC2)c1	.	.	.	.	6	.	98.5	0.369	/	104.7%	91.0%	.	.	.
CC(C)Oc1cccc(C(=O)C2CCCN(Cc3cccn3-c3ccccn3)C2)c1 (stereo not drawn)	.	.	.	.	8	.	51.5	.	/	76.3%	.	.	.	.

Screening results from PubChem BioAssay.
